By IC50 is commonly meant the concentration needed to halve the response being measured.

Structures are written as SMILES.

Among the data in ChEMBL document CHEMBL1926631, “N⁴-Aryl-6-substitutedphenylmethyl-7H-pyrrolo[2,3-d]pyrimidine-2,4-diamines as receptor tyrosine kinase inhibitors” (Bioorg Med Chem, 2012) are IC50 and Ratio IC50 values, retold here.

Assay [1] has as its target Epidermal growth factor receptor (Homo sapiens, UniProt P00533). Description: Inhibition of EGFR tyrosine kinase activity in EGF-stimulated human A431 cells after 60 mins by ELISA. The assay is classed as cell-based, A-431. (In general: In an ELISA, binding on a coated surface is turned into a signal by an enzyme label.)
Assay [2] addresses T1, Vascular endothelial growth factor receptor 2 (Homo sapiens, UniProt P35968). Nature of the assay: Inhibition of VEGFR2 tyrosine kinase activity in VEGF-stimulated human U251 cells after 60 mins by ELISA. The assay is classed as cell-based, U-251.
In assay [3] the target is Vascular endothelial growth factor receptor 1 (Homo sapiens, UniProt P17948). Nature of the assay: Inhibition of VEGFR1 tyrosine kinase activity in VEGF-stimulated human A498 cells after 60 mins by ELISA. The assay is classed as cell-based. Put shortly:
(§1)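 Lysed in ice-cold TBS/0.05% triton with protease and phosphatase inhibitors, heat/ethanol-fixed. Total phosphotyrosine read by HRP anti-phosphotyrosine with luminol chemiluminescence.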

Assay [4] concerns the target Platelet-derived growth factor receptor beta (Homo sapiens, UniProt P09619). Description: Inhibition of PDGFRbeta tyrosine kinase activity in PDGF-BB-stimulated human SF-539 cells after 60 mins by ELISA. The assay is classed as cell-based. Put shortly:
as §1

A further assay has as its system A-431. Nature of the assay: Cytotoxicity against EGFR overexpressing human A431 after 12 hrs by cyquant DNA dye-based fluorescence method. The assay is classed as functional, cell-based. To be noted: A-431, 12 h.
The target in assay [5] is T1, Vascular endothelial growth factor receptor 2. Nature of the assay: Ratio of semaxanib IC50 to compound IC50 for VEGFR2 tyrosine kinase activity in VEGF-stimulated human U251 cells. The assay is classed as cell-based. To be noted: U-251. The procedure, abridged:
(§2)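 U251 cells, which naturally express high VEGFR-2, were grown to 60–75% confluence, kept 18 h serum-free, then pre-treated 60 min with 0.10–333 μM inhibitor before 100 ng/mL VEGF for 10 min. Total tyrosine phosphorylation was read by fixed-cell HRP-anti-phosphotyrosine ELISA with luminol luminescence, as % of growth factor alone.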

For assay [6] the target is unchanged. Nature of the assay: Ratio of Sunitinib IC50 to compound IC50 for VEGFR2 tyrosine kinase activity in VEGF-stimulated human U251 cells. The assay is classed as cell-based. The settings on record: U-251. The procedure, abridged:
as §2

Sequence of Vascular endothelial growth factor receptor 1 (P17948 whole entry): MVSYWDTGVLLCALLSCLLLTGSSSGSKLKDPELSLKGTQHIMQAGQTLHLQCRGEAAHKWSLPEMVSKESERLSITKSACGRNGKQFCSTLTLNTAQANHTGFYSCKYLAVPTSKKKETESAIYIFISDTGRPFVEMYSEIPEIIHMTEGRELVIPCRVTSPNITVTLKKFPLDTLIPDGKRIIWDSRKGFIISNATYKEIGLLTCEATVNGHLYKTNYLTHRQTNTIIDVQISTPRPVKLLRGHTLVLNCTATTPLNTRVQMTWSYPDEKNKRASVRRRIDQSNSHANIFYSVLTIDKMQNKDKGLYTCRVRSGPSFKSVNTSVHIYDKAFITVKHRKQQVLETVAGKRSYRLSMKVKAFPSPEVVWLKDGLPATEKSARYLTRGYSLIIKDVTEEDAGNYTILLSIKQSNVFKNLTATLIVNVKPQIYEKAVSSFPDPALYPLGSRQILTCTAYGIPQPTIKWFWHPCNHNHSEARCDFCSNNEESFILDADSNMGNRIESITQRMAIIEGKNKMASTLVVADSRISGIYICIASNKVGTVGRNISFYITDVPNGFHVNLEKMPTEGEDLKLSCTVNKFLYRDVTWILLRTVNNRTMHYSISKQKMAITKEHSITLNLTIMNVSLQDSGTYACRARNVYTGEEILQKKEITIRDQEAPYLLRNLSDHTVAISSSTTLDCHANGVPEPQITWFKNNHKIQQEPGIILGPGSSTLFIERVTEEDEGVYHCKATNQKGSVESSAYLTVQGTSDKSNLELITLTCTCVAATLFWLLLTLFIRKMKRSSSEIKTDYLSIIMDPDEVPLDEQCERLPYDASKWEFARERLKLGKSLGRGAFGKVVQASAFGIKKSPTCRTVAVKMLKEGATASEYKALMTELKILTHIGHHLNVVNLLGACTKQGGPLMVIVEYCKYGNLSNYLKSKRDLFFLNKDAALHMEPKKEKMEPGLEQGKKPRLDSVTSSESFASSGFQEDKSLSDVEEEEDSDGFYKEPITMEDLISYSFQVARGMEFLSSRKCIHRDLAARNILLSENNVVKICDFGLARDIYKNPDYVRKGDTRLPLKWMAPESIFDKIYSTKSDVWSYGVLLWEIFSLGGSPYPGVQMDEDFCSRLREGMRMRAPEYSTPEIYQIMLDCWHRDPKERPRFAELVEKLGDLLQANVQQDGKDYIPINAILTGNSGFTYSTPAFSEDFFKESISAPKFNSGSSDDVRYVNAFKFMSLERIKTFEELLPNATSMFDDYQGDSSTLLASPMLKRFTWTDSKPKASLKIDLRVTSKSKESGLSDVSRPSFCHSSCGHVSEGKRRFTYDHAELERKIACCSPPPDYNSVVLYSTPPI
Sequence of Epidermal growth factor receptor (P00533 whole entry): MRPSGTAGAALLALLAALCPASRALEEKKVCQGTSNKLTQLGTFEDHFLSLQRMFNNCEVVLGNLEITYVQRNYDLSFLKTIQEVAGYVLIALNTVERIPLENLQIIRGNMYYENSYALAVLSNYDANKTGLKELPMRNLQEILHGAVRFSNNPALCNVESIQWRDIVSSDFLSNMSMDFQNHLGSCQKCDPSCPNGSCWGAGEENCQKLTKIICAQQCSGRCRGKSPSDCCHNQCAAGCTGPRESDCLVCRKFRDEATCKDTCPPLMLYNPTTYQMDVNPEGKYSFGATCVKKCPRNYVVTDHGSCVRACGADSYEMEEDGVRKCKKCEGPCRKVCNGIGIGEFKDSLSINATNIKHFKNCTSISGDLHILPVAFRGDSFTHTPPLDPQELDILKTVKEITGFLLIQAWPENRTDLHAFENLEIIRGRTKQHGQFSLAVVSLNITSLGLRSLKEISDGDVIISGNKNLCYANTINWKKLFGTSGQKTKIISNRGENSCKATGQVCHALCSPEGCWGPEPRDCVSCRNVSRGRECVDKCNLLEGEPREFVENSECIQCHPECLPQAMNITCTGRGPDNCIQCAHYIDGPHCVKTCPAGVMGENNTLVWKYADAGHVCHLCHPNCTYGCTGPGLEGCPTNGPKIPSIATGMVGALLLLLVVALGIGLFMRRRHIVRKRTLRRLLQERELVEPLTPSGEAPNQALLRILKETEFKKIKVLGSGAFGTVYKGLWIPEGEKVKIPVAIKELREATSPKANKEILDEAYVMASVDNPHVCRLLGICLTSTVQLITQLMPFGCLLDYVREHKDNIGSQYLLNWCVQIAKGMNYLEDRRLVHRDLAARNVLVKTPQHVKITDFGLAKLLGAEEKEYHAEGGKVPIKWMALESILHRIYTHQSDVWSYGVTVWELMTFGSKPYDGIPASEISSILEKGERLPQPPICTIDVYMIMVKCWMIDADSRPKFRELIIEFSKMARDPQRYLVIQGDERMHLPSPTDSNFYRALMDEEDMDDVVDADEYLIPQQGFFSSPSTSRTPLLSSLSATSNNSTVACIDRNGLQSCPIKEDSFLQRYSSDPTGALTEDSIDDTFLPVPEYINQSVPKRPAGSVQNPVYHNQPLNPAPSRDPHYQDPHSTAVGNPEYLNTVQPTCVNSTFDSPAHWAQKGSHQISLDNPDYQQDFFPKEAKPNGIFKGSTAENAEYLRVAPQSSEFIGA
T1 sequence (P35968 whole entry): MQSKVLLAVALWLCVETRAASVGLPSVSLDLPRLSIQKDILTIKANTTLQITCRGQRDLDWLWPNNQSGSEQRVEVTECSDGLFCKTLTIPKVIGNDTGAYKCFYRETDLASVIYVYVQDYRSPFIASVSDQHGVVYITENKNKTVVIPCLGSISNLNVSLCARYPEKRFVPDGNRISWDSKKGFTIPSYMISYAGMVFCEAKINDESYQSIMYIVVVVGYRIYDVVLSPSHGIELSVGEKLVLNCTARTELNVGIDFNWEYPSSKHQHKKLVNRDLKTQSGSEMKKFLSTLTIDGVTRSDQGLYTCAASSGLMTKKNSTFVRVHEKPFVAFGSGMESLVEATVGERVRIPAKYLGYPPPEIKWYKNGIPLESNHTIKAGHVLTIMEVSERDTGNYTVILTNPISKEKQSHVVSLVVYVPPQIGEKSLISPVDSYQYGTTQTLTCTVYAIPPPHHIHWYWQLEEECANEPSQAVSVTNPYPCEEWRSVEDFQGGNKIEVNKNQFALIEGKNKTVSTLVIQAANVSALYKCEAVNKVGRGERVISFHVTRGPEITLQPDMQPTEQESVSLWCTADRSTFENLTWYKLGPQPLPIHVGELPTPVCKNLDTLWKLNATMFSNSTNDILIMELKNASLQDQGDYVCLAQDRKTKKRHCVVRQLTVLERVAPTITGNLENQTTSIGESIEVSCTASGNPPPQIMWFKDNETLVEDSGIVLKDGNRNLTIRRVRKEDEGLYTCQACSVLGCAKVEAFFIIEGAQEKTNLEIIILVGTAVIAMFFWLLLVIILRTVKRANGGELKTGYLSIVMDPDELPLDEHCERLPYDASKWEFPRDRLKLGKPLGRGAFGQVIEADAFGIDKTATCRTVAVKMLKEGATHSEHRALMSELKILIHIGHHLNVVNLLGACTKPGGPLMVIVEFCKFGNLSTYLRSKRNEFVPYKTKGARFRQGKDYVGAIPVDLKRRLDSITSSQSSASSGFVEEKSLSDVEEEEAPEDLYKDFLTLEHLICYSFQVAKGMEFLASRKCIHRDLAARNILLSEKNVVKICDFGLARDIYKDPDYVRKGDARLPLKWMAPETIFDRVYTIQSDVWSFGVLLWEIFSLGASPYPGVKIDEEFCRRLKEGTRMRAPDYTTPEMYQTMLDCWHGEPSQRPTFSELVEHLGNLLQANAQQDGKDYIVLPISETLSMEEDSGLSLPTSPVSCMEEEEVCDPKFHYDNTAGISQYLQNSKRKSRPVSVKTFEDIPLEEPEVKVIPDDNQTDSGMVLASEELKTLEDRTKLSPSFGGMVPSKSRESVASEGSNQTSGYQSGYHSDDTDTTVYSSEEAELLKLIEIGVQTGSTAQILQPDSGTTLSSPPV
Sequence of Platelet-derived growth factor receptor beta (P09619 whole entry): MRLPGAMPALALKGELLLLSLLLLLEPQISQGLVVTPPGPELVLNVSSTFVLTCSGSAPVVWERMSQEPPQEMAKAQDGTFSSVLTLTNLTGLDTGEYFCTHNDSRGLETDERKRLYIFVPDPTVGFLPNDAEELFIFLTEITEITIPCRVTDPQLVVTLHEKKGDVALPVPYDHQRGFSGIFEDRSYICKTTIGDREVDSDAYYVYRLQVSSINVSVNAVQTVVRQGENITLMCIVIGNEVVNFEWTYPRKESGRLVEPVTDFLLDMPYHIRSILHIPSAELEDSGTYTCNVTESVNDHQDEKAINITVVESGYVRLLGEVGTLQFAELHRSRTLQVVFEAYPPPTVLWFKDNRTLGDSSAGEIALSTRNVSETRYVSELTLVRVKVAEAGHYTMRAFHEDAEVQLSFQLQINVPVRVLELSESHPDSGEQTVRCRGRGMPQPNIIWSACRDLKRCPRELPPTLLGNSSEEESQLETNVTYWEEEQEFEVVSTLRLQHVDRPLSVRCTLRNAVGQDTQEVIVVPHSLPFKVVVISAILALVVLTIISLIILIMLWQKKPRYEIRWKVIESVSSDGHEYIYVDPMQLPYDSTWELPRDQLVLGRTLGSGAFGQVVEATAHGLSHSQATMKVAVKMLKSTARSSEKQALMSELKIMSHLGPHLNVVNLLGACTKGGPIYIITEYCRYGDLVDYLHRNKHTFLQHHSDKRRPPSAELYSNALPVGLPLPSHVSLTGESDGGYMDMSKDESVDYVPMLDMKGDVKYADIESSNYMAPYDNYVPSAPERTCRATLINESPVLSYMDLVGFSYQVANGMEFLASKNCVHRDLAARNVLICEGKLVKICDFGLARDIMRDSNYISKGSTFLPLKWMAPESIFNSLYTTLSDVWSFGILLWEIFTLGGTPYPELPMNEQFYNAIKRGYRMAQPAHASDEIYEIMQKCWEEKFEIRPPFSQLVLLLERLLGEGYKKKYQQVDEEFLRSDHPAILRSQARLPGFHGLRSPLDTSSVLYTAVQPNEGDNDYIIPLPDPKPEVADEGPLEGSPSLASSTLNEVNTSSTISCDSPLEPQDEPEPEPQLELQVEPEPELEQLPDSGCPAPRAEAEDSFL

As to `COc1ccc(OC)c(Cc2cc3c(Nc4ccc(Cl)cc4)nc(N)nc3[nH]2)c1`, the IC50 was more than 200 µM in assay [1]; 56.7 µM in assay [2]; 15.2 µM in assay [3]; 44.3 µM in assay [4]; 5.8 µM with A-431.
For `Cc1ccccc1Cc1cc2c(Nc3ccc(Cl)cc3)nc(N)nc2[nH]1`, the IC50 in assay [1] is 0.24 µM; in assay [2] it was 45.4 µM; in assay [3] it was 45.9 µM; in assay [4], more than 300 µM; in the assay with A-431, 5.6 µM.
As to `COc1ccc(OC)c(Cc2cc3c(Nc4cccc(Br)c4)nc(N)nc3[nH]2)c1`, the IC50 in assay [2] was 0.62 µM; in the assay with A-431 it was more than 50 µM.
As for `Cc1ccccc1Cc1cc2c(Nc3ccc(Cl)cc3F)nc(N)nc2[nH]1`, the IC50 in assay [1] was more than 200 µM; in assay [2], 29.8 µM; in assay [3], 16 µM; in assay [4] it was more than 300 µM; in the assay on A-431 it was more than 200 µM.
`Nc1nc(Nc2ccc(Cl)cc2)c2cc(Cc3cccc4ccccc34)[nH]c2n1`: the IC50 is 32.1 µM in assay [2] and more than 200 µM in assay [3].
For `Nc1nc(Nc2ccc(Cl)cc2F)c2cc(Cc3cccc4ccccc34)[nH]c2n1`, the IC50 in assay [1] is more than 200 µM; in assay [2] it was 0.48 µM; in assay [3] it was more than 200 µM; in assay [4] it was 193 µM; with A-431, 46.7 µM. The figures for the Ratio IC50 in assay [5] and in assay [6] were 25 and 39, respectively.
As to `COc1ccc(OC)c(Cc2cc3c(Nc4ccc(Cl)cc4F)nc(N)nc3[nH]2)c1`, the IC50 in assay [1] is 113 µM; in assay [2], 0.1 µM; in assay [3], 186 µM; in assay [4] it was 146 µM; in the assay on A-431, 13.4 µM. Besides, the Ratio IC50 in assay [5] turned out to be 120; in assay [6] it was 189.
